{"source": "paper PMC6045484", "about": "(ACS Omega, 2018)", "key": {"[1]": {"test_system": "multidrug-resistant P. yoelii nigeriensis", "assay": "blood-schizontocidal activity against P. yoelii nigeriensis infection in mice", "type": "in vivo, Plasmodium yoelii nigeriensis", "settings": "Swiss mice", "summary_of_the_method": "(§1)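 Swiss mice of either sex (about 15–20 g, same age), six per group, inoculated intraperitoneally on day 0 with 1 × 10^7 infected erythrocytes from a donor mouse. Oral test compound at 100, 50, 25 or 10 mg/kg, CQ diphosphate (10 mg/kg/day × 4) or vehicle started 4 h later, on D0 to D+3. Giemsa tail-blood smears on D+4 and D+7. Curative: parasites eliminated, no relapse, all mice surviving to D+60.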"}, "[2]": {"test_system": "SK-MEL, KB, BT-549, SK-OV-3, VERO and LLC-PK1 cells", "assay": "cytotoxicity, neutral red uptake assay", "type": "cell-based, mammalian", "settings": "highest test concentration 4760 ng/mL", "summary_of_the_method": "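Cells seeded at 25 000/well and allowed 24 h to reach confluence. Test compound was then added and incubated 48 h. Viable cells were counted by a modified neutral red uptake method. The panel was four human cancer lines and two noncancerous mammalian kidney lines. Doxorubicin served as positive control and DMSO as negative control.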"}, "SA (ATCC29213)": {"test_system": "SA (ATCC29213)", "assay": "in vitro antibacterial activity", "type": "cell-based", "settings": "Staphylococcus aureus; for IC50: ATCC29213, read-out: IC50 (concentration that affords 50% growth inhibition), SA; for MBC: ATCC29213, read-out: MBC (minimum bactericidal concentration), SA; for MIC: ATCC29213, read-out: MIC, SA", "summary_of_the_method": "(§2)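 Test compound serially diluted in 20% DMSO/saline and plated in duplicate, up to 20 μg/mL. Inoculum in cation-adjusted Mueller–Hinton broth, pH 7.3, set by OD630 to 5 × 10^5 CFU/mL. Incubated 16–20 h at 35 °C; 530 nm read before and after. IC50 is 50% growth inhibition; MIC is no detectable growth. MBC from clear wells subcultured on agar. Ciprofloxacin control.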"}, "C. neoformans ATCC90113": {"test_system": "C. neoformans ATCC90113", "assay": "in vitro antifungal activity", "type": "cell-based, Cryptococcus neoformans", "settings": "Cryptococcus neoformans; for IC50: ATCC90113, read-out: C. neoformans IC50; for MFC: ATCC90113, read-out: C. neoformans MFC; for MIC: ATCC90113, read-out: C. neoformans MIC", "summary_of_the_method": "(§3)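 Modified NCCLS broth method in Sabouraud dextrose. Inoculum set by OD630 to 1.5 × 10^3 CFU/mL. Test compound serially diluted in 20% DMSO/saline, duplicate wells, up to 20 μg/mL. Incubated 70–74 h at 35 °C; 530 nm read before and after. IC50 is 50% growth inhibition; MIC is no detectable growth. MFC from clear wells subcultured on agar. Amphotericin B control.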"}, "P. falciparum (W2)": {"test_system": "P. falciparum (W2)", "assay": "in vitro antimalarial activity, plasmodial LDH", "type": "cell-based, Plasmodium falciparum", "settings": "for IC50: Plasmodium falciparum, W2, 72 h, read-out: P. falciparum (W2) IC50, CQ-resistant W2 strain, 72 h", "summary_of_the_method": "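P. falciparum-infected erythrocytes (2% parasitemia, 2% hematocrit) in RPMI 1640 with 10% human serum and 60 μg/mL amikacin. Exposed to test compound dilutions for 72 h at 37 °C under 90% N2/5% O2/5% CO2. LDH measured with Malstat reagent (30 min, room temperature), then NBT/PES for 1 h in the dark, stopped with 5% acetic acid, read at 650 nm. IC50 from dose-response curves.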"}, "[3]": {"test_system": "L. donovani promastigotes", "assay": "in vitro antileishmanial activity, alamarBlue assay", "type": "cell-based, Leishmania donovani", "settings": "Leishmania donovani, 48 h; for IC50: read-out: L. donovani IC50, promastigotes, 48 h; for IC90: read-out: L. donovani IC90, promastigotes, 48 h"}, "[4]": {"test_system": "M. intracellulare (ATCC23068)", "assay": "in vitro antibacterial activity, modified alamarBlue procedure", "type": "cell-based, Mycobacterium intracellulare", "settings": "Mycobacterium intracellulare; for IC50: ATCC23068, read-out: IC50 (concentration that affords 50% growth inhibition), M. intracellulare; for MBC: ATCC23068, read-out: MBC (minimum bactericidal concentration), M. intracellulare; for MIC: ATCC23068, read-out: MIC, M. intracellulare", "summary_of_the_method": "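Modified alamarBlue microplate method. Test compound serially diluted in 20% DMSO/saline, duplicate wells, up to 20 μg/mL. Inoculum 2.0 × 10^6 CFU/mL in Middlebrook 7H9 with OADC, pH 7.3, containing 5% alamarBlue. Incubated 70–74 h at 37 °C, 10% CO2; fluorescence 544ex/590em read before and after. MIC: no blue-to-pink change. MBC by subculturing blue wells on agar. Ciprofloxacin control.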"}, "P. falciparum (D6)": {"test_system": "P. falciparum (D6)", "assay": "in vitro antimalarial activity, plasmodial LDH", "type": "cell-based, Plasmodium falciparum", "settings": "Plasmodium falciparum, D6, 72 h, read-out: P. falciparum (D6) IC50"}, "MRSA (ATCC33591)": {"test_system": "MRSA (ATCC33591)", "assay": "in vitro antibacterial activity", "type": "cell-based, methicillin-resistant Staphylococcus aureus", "settings": "Staphylococcus aureus, ATCC33591|MRSA, read-out: MIC, MRSA", "summary_of_the_method": "as §2"}, "[5]": {"test_system": "P. berghei (sensitive strain)", "assay": "blood-schizontocidal activity against P. berghei infection in mice", "type": "in vivo, Plasmodium berghei", "settings": "Swiss mice", "summary_of_the_method": "as §1"}, "C. albicans ATCC90028": {"test_system": "C. albicans ATCC90028", "assay": "in vitro antifungal activity", "type": "cell-based, Candida albicans", "settings": "Candida albicans; for IC50: ATCC90028, read-out: C. albicans IC50; for MFC: ATCC90028, read-out: C. albicans MFC; for MIC: ATCC90028, read-out: C. albicans MIC", "summary_of_the_method": "as §3"}, "A. fumigatus ATCC 90906": {"test_system": "A. fumigatus ATCC 90906", "assay": "in vitro antifungal activity", "type": "cell-based, Aspergillus fumigatus", "settings": "Aspergillus fumigatus; for IC50: ATCC90906, read-out: A. fumigatus IC50; for MFC: ATCC90906, read-out: A. fumigatus MFC; for MIC: ATCC90906, read-out: A. fumigatus MIC", "summary_of_the_method": "as §3"}}, "note": "Entries after “also recorded” stand apart in the source; their conditions may differ."}
{"smiles": "CCCCCOc1c(OC)cc(NC(C)CCCN)c2nc(C(C)(C)C)ccc12", "note": "(stereo not drawn) [compound 46, N^4-(2-tert-Butyl-6-methoxy-5-(pentyloxy)quinolin-8-yl)pentane-1,4-diamine]", "values": [{"measurement": "P. yoelii nigeriensis blood-schizontocidal activity (mice cured/treated)", "setting": "[1]; 25 mg/kg/day × 4, oral", "result": "active (4/6)"}, {"measurement": "P. yoelii nigeriensis blood-schizontocidal activity (mice cured/treated)", "setting": "[1]; 50 mg/kg/day × 4, oral", "result": "curative (6/6)"}, {"measurement": "P. yoelii nigeriensis blood-schizontocidal activity (mice cured/treated)", "setting": "[1]; 100 mg/kg/day × 4, oral", "result": "cured 100% mice; also recorded: curative (6/6)"}, {"measurement": "cytotoxicity CTX", "setting": "[2]", "result": "NC (NC, not cytotoxic up to 4760 ng/mL (4.76 μg/mL))"}, {"measurement": "IC50", "setting": "SA (ATCC29213)", "result": 9.04, "unit": "µg/mL"}, {"measurement": "MBC", "setting": "SA (ATCC29213)", "result": "> 20", "unit": "µg/mL"}, {"measurement": "MIC", "setting": "SA (ATCC29213)", "result": "> 20", "unit": "µg/mL"}, {"measurement": "IC50", "setting": "C. neoformans ATCC90113", "result": "> 20", "unit": "µg/mL"}, {"measurement": "MFC", "setting": "C. neoformans ATCC90113", "result": "> 20", "unit": "µg/mL"}, {"measurement": "MIC", "setting": "C. neoformans ATCC90113", "result": "> 20", "unit": "µg/mL"}, {"measurement": "IC50", "setting": "P. falciparum (W2)", "result": 0.022, "unit": "µg/mL"}, {"measurement": "IC50", "setting": "[3]", "result": 32, "unit": "µg/mL"}, {"measurement": "IC90", "setting": "[3]", "result": "> 40", "unit": "µg/mL"}, {"measurement": "IC50", "setting": "[4]", "result": "> 20", "unit": "µg/mL"}, {"measurement": "MBC", "setting": "[4]", "result": "> 20", "unit": "µg/mL"}, {"measurement": "MIC", "setting": "[4]", "result": "> 20", "unit": "µg/mL"}, {"measurement": "IC50", "setting": "P. falciparum (D6)", "result": 0.02, "unit": "µg/mL"}, {"measurement": "MIC", "setting": "MRSA (ATCC33591)", "result": "> 20", "unit": "µg/mL"}, {"measurement": "P. berghei blood-schizontocidal activity (mice cured/treated)", "setting": "[5]; 10 mg/kg/day × 4, oral", "result": "active (4/6)"}, {"measurement": "P. berghei blood-schizontocidal activity (mice cured/treated)", "setting": "[5]; 25 mg/kg/day × 4, oral", "result": "curative (6/6)"}, {"measurement": "P. berghei blood-schizontocidal activity (mice cured/treated)", "setting": "[5]; 50 mg/kg/day × 4, oral", "result": "curative (6/6)"}, {"measurement": "P. berghei blood-schizontocidal activity (mice cured/treated)", "setting": "[5]; 100 mg/kg/day × 4, oral", "result": "curative (6/6)"}, {"measurement": "IC50", "setting": "C. albicans ATCC90028", "result": "> 20", "unit": "µg/mL"}, {"measurement": "MFC", "setting": "C. albicans ATCC90028", "result": "> 20", "unit": "µg/mL"}, {"measurement": "MIC", "setting": "C. albicans ATCC90028", "result": "> 20", "unit": "µg/mL"}, {"measurement": "IC50", "setting": "A. fumigatus ATCC 90906", "result": "> 20", "unit": "µg/mL"}, {"measurement": "MFC", "setting": "A. fumigatus ATCC 90906", "result": "> 20", "unit": "µg/mL"}, {"measurement": "MIC", "setting": "A. fumigatus ATCC 90906", "result": "> 20", "unit": "µg/mL"}]}
{"smiles": "CCCCCCOc1c(OC)cc(NC(C)CCCN)c2nc(C(C)(C)C)ccc12", "note": "(stereo not drawn) [compound 47, N^4-(2-tert-Butyl-5-(hexyloxy)-6-methoxyquinolin-8-yl)pentane-1,4-diamine]", "values": [{"measurement": "P. yoelii nigeriensis blood-schizontocidal activity (mice cured/treated)", "setting": "[1]; 25 mg/kg/day × 4, oral", "result": "inactive (0/6)"}, {"measurement": "P. yoelii nigeriensis blood-schizontocidal activity (mice cured/treated)", "setting": "[1]; 50 mg/kg/day × 4, oral", "result": "cured 100% mice; also recorded: curative (6/6)"}, {"measurement": "P. yoelii nigeriensis blood-schizontocidal activity (mice cured/treated)", "setting": "[1]; 100 mg/kg/day × 4, oral", "result": "curative (6/6)"}, {"measurement": "cytotoxicity CTX", "setting": "[2]", "result": "NC (NC, not cytotoxic up to 4760 ng/mL (4.76 μg/mL))"}, {"measurement": "IC50", "setting": "SA (ATCC29213)", "result": 2.77, "unit": "µg/mL"}, {"measurement": "MBC", "setting": "SA (ATCC29213)", "result": 5, "unit": "µg/mL"}, {"measurement": "MIC", "setting": "SA (ATCC29213)", "result": 5, "unit": "µg/mL"}, {"measurement": "IC50", "setting": "C. neoformans ATCC90113", "result": 2.97, "unit": "µg/mL"}, {"measurement": "MFC", "setting": "C. neoformans ATCC90113", "result": 5, "unit": "µg/mL"}, {"measurement": "MIC", "setting": "C. neoformans ATCC90113", "result": 5, "unit": "µg/mL"}, {"measurement": "P. falciparum (W2) IC50", "setting": "P. falciparum (W2); CQ-resistant W2 strain, 72 h", "result": 0.04, "unit": "µg/mL"}, {"measurement": "IC50", "setting": "P. falciparum (W2)", "result": 0.042, "unit": "µg/mL"}, {"measurement": "IC50", "setting": "[3]", "result": 4.6, "unit": "µg/mL"}, {"measurement": "IC90", "setting": "[3]", "result": "> 40", "unit": "µg/mL"}, {"measurement": "IC50", "setting": "[4]", "result": 6.3, "unit": "µg/mL"}, {"measurement": "MBC", "setting": "[4]", "result": 10, "unit": "µg/mL"}, {"measurement": "MIC", "setting": "[4]", "result": 10, "unit": "µg/mL"}, {"measurement": "IC50", "setting": "P. falciparum (D6)", "result": 0.042, "unit": "µg/mL"}, {"measurement": "MIC", "setting": "MRSA (ATCC33591)", "result": 5, "unit": "µg/mL"}, {"measurement": "P. berghei blood-schizontocidal activity (mice cured/treated)", "setting": "[5]; 10 mg/kg/day × 4, oral", "result": "active (5/6)"}, {"measurement": "P. berghei blood-schizontocidal activity (mice cured/treated)", "setting": "[5]; 25 mg/kg/day × 4, oral", "result": "curative (6/6)"}, {"measurement": "P. berghei blood-schizontocidal activity (mice cured/treated)", "setting": "[5]; 50 mg/kg/day × 4, oral", "result": "curative (6/6)"}, {"measurement": "P. berghei blood-schizontocidal activity (mice cured/treated)", "setting": "[5]; 100 mg/kg/day × 4, oral", "result": "curative (6/6)"}, {"measurement": "IC50", "setting": "C. albicans ATCC90028", "result": 15.4, "unit": "µg/mL"}, {"measurement": "MFC", "setting": "C. albicans ATCC90028", "result": 20, "unit": "µg/mL"}, {"measurement": "MIC", "setting": "C. albicans ATCC90028", "result": 20, "unit": "µg/mL"}, {"measurement": "IC50", "setting": "A. fumigatus ATCC 90906", "result": "> 20", "unit": "µg/mL"}, {"measurement": "MFC", "setting": "A. fumigatus ATCC 90906", "result": "> 20", "unit": "µg/mL"}, {"measurement": "MIC", "setting": "A. fumigatus ATCC 90906", "result": "> 20", "unit": "µg/mL"}]}
